Results reported in ChEMBL document CHEMBL1127349, “6,7,8,9-Tetrahydro-N,N-di-n-propyl-3H-benzindol-8-amines. Derivatives as potent and orally active serotonin 5-HT1A receptor agonists” (J Med Chem, 1994).
Active and inactive are the calls of the source. The calls are words filed in the database; no cut-off is given here.

How the values were obtained:
[1] = molecular target: T1, 5-hydroxytryptamine receptor 1A (Rattus norvegicus, UniProt P19327); test: Displacement of the radioligand [3H]8-OH-DPAT from 5-hydroxytryptamine 1A receptor
T1 sequence (P19327 whole entry): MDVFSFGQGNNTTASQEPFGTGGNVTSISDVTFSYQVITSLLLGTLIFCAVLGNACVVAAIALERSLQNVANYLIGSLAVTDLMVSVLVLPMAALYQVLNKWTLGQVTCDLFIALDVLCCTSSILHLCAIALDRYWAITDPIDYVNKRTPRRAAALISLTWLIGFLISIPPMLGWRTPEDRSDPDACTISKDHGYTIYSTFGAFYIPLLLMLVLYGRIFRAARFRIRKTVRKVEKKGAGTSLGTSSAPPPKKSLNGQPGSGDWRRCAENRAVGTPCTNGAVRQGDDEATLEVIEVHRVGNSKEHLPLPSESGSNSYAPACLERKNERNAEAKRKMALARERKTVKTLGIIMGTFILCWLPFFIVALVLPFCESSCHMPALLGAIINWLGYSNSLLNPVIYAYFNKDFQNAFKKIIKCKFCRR
Procedure, shortened: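 Rat whole brain minus brain stem and cerebellum, washed membranes in 50 mM Tris pH 8.0 with 120 mM NaCl, 4 mM CaCl2, 4 mM MgCl2, 10 μM pargyline. Nonspecific with 10 μM 5-HT. IC50 by semilog linear regression, Ki via Cheng–Prusoff; 3–7 experiments, triplicates.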

D(2) dopamine receptor = D(2) dopamine receptor (Rattus norvegicus, UniProt P61169); test: Displacement of the radioligand [3H]spiperone from D2 receptor
Chain of D(2) dopamine receptor (P61169 whole entry): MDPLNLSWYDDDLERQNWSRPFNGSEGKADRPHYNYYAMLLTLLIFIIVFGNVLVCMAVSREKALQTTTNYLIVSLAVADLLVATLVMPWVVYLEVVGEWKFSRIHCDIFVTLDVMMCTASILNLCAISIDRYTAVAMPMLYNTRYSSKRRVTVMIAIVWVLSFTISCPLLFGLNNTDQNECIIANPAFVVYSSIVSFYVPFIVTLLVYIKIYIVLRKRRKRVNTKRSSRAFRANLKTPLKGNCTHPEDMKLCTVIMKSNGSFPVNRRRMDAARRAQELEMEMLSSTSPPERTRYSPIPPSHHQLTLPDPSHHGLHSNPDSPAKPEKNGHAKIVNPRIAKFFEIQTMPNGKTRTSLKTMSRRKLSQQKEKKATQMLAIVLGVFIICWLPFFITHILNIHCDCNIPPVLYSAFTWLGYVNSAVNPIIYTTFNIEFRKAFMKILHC
Procedure, shortened: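 Rat striatal membranes in 50 mM potassium phosphate buffer, incubated with 0.5 nM [3H]spiperone (3 mg tissue) 10 min at 37 °C. Nonspecific binding defined with 10 μM 6,7-ADTN. IC50 converted to Ki by Cheng–Prusoff; 3–7 experiments, each concentration in triplicate.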

Rattus norvegicus [2] = test: Motor activity was measured by motility testing on injecting the compound subcutaneously into rats at the dose of 12.5 umol/kg; format: functional
Procedure, shortened: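 Rats given reserpine 5 mg/kg sc 18 h beforehand, then test compound sc in neck (n = 4). Placed singly in photocell motility meters straight after dosing; counts recorded for 30 min, gross behaviour observed throughout. Value as counts/30 min with SEM.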

Rattus norvegicus [3] = test: The concentration yielding a half maximal decrease of the DOPA was determined in rat limbic system; inactive at 50 umol/kg; format: functional, organism-based
Rattus norvegicus [4] = test: The concentration yielding a half maximal decrease of the 5-HTP was determined in rat limbic system; inactive at 50 umol/kg; format: functional, organism-based
Procedure, shortened: (§1)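 Reserpine-pretreated (5 mg/kg sc, 18 h) male Sprague-Dawley rats, 200–300 g; compounds in saline given sc. DOPA and 5-HTP in limbic system, striatum and hemispheres measured by HPLC with electrochemical detection. Dose–response curves of 4–6 doses (n = 4) per area, fitted to variable-slope sigmoid on log data to give ED50.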

Rattus norvegicus [5] = test: The concentration yielding a half maximal decrease of the DOPA was determined in rat brain striatum; Partial response 50 umol/kg; format: functional, organism-based
Rattus norvegicus [6] = test: The concentration yielding a half maximal decrease of the 5-HTP was determined in rat brain hemispheres; inactive at 50 umol/kg; format: functional, organism-based; procedure, shortened: as §1
Rattus norvegicus [7] = test: The concentration yielding a half maximal decrease of the 5-HTP was determined in rat brain striatum; inactive at 50 umol/kg; format: functional, organism-based; procedure, shortened: as §1
Rattus norvegicus [8] = test: The concentration yielding a half maximal decrease of the DOPA was determined in rat brain hemispheres; inactive at 50 umol/kg; format: functional, organism-based; procedure, shortened: as §1
[9] = Area under the curve after intravenous administration at a dose of 5 umol/kg; format: ADME; conditions: in vivo
Procedure, shortened: (§2)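 Male Sprague-Dawley rats, iv dosing. Blood sampled at intervals up to 12 h, plasma drug levels by GC/MS with internal standard and a 2–1000 pmol/mL standard curve in blank blood. AUC from total area of concentration–time curve; iv n = 3 (table values SEM, n = 4–6).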

[10] = Maximum concentration in plasma after administration of 40 umol/kg dose perorally; format: ADME, organism-based; design: dose 40 umol/kg, route oral; conditions: po
Procedure, shortened: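 Male Sprague-Dawley rats starved 18 h, dosed orally. Blood samples over up to 12 h, drug quantified by GC/MS against internal standard (2–1000 pmol/mL standard curve). Cmax read from concentration–time curve; SEM, n = 4–6.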

[11] = Maximum concentration in plasma after administration of 5 umol/kg dose intravenously; format: ADME, organism-based; design: dose 5 umol/kg, route intravenous; conditions: iv; procedure, shortened: as §2
[12] = Bioavailability in rats after 2 mg/kg (i.v.) and 10 mg/kg (p.o.) administration; format: ADME, organism-based; conditions: rat, in vivo, po
[13] = Time taken to reach maximum concentration after administration of 40 umol/kg dose perorally; format: ADME, organism-based; conditions: in vivo, po
Procedure, shortened: (§3)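 Male Sprague-Dawley rats, starved 18 h for the oral arm, dosed iv or po. Blood sampled at intervals up to 12 h. Compound measured by GC/mass spectrometry against an internal standard, with a standard curve over 2–1000 pmol/mL in blank blood. tmax read from concentration–time curves, n = 4–6.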

[14] = Time taken to reach maximum concentration after administration of 5 umol/kg dose intravenously; format: ADME, organism-based; conditions: in vivo, iv; procedure, shortened: as §3
[15] = Half life in plasma after administration of 5 umol/kg dose intravenously; format: ADME, organism-based; conditions: iv; procedure, shortened: as §2
Rattus norvegicus [16] = species on record: Rattus norvegicus; test: The concentration yielding a half maximal decrease of the 5-HTP was determined in rat brain striatum.; format: functional
Rattus norvegicus [17] = species on record: Rattus norvegicus; test: The concentration yielding a half maximal decrease of the DOPA was determined in rat brain hemispheres; format: functional
Rattus norvegicus [18] = species on record: Rattus norvegicus; test: The concentration yielding a half maximal decrease of the 5-HTP was determined in rat brain hemispheres.; format: functional
Rattus norvegicus [19] = species on record: Rattus norvegicus; test: The concentration yielding a half maximal decrease of the 5-HTP was determined in rat limbic system.; format: functional
Rattus norvegicus [20] = species on record: Rattus norvegicus; test: The concentration yielding a half maximal decrease of the DOPA was determined in rat limbic system.; format: functional
Rattus norvegicus [21] = species on record: Rattus norvegicus; test: Log concentration to inhibit 5-HTP accumulation was determined in rat brain hemispheres; format: functional; procedure, shortened: as §1
Rattus norvegicus [22] = species on record: Rattus norvegicus; test: Log concentration to inhibit 5-HTP accumulation was determined in rat limbic system; format: functional; procedure, shortened: as §1
Rattus norvegicus [23] = species on record: Rattus norvegicus; test: Log concentration to inhibit DOPA accumulation was determined in rat brain hemispheres; format: functional; procedure, shortened: as §1
Rattus norvegicus [24] = species on record: Rattus norvegicus; test: Log concentration to inhibit DOPA accumulation was determined in rat brain striatum; format: functional; procedure, shortened: as §1
Rattus norvegicus [25] = species on record: Rattus norvegicus; test: Log concentration to inhibit DOPA accumulation was determined in rat limbic system; format: functional; procedure, shortened: as §1
Rattus norvegicus [26] = species on record: Rattus norvegicus; test: Log concentration to inhibit 5-HTP accumulation was determined in rat brain striatum; format: functional; procedure, shortened: as §1
Rattus norvegicus [27] = species on record: Rattus norvegicus; test: The concentration yielding a half maximal decrease of the DOPA was determined in rat brain striatum.; format: functional
Rattus norvegicus [28] = test: The concentration yielding a half maximal decrease of the DOPA was determined in rat limbic system; inactive at 45 umol/kg; format: functional, organism-based
Rattus norvegicus [29] = test: The concentration yielding a half maximal decrease of the DOPA was determined in rat brain hemispheres; inactive at 45 umol/kg; format: functional, organism-based; procedure, shortened: as §1
Rattus norvegicus [30] = test: The concentration yielding a half maximal decrease of the DOPA was determined in rat brain striatum; inactive at 45 umol/kg; format: functional, organism-based
Rattus norvegicus [31] = test: Motor activity was measured by motility testing on injecting the compound subcutaneously into rats at the dose of 0.02 umol/kg (1a) and 3.5 umol/kg (1b)
Rattus norvegicus [32] = test: The concentration yielding a half maximal decrease of the DOPA was determined in rat limbic system; Partial response 50 umol/kg; format: functional, organism-based
Rattus norvegicus [33] = test: The concentration yielding a half maximal decrease of the DOPA was determined in rat brain hemispheres; Inactive at 50 umol/kg; format: functional, organism-based; procedure, shortened: as §1
Rattus norvegicus [34] = test: The concentration yielding a half maximal decrease of the DOPA was determined in rat brain striatum; inactive at 50 umol/kg; format: functional, organism-based

Structure (SMILES): CCCN(CCC)C1CCc2ccc3[nH]cc(CC(F)(F)F)c3c2C1 (centres undefined)
- Ki [1]: 182 nM
- Ki (D(2) dopamine receptor): 796 nM
- Activity (Rattus norvegicus [2]): 10 Counts 30min-1
- ED50 (Rattus norvegicus [3]): inactive
- ED50 (Rattus norvegicus [4]): inactive
- ED50 (Rattus norvegicus [5]): Weak activity
- ED50 (Rattus norvegicus [6]): inactive
- ED50 (Rattus norvegicus [7]): inactive
- ED50 (Rattus norvegicus [8]): inactive

Structure (SMILES): CCCN(CCC)[C@H]1CCc2ccc3[nH]ccc3c2C1
- Activity (Rattus norvegicus [2]): 29 Counts 30min-1

Structure (SMILES): CCCN(CCC)C1CCc2ccc3[nH]cc(C#N)c3c2C1 (centres undefined)
- Ki [1]: 1.8 nM
- AUC [9]: 1115 pM/kg
- Cmax [10]: 1500 nM
- Cmax [11]: 1730 nM
- bioavailability [12]: 54%
- Tmax [13]: 2.25 h
- Tmax [14]: 2 min
- half-life [15]: 1.5 h
- Ki (D(2) dopamine receptor): 439 nM
- Activity (Rattus norvegicus [2]): 317 Counts 30min-1
- ED50 (Rattus norvegicus [16]): 0.22 µmol/kg
- ED50 (Rattus norvegicus [17]): 5.2 µmol/kg
- ED50 (Rattus norvegicus [18]): 0.45 µmol/kg
- ED50 (Rattus norvegicus [19]): 0.17 µmol/kg
- ED50 (Rattus norvegicus [20]): 1.05 µmol/kg
- pED50 (Rattus norvegicus [21]): 6.35
- pED50 (Rattus norvegicus [22]): 6.77
- pED50 (Rattus norvegicus [23]): 5.29
- pED50 (Rattus norvegicus [24]): 5.49
- pED50 (Rattus norvegicus [25]): 5.98
- pED50 (Rattus norvegicus [26]): 6.65
- ED50 (Rattus norvegicus [27]): 3.2 µmol/kg

Structure (SMILES): CCCN(CCC)C1CCc2cccc(O)c2C1 (centres undefined) [8-OH-DPAT]
- ED50 (Rattus norvegicus [28]): inactive
- ED50 (Rattus norvegicus [29]): inactive
- ED50 (Rattus norvegicus [30]): inactive
- Counts/30 min (Rattus norvegicus [31]): 66

Structure (SMILES): CCCN(CCC)C1CCc2ccc3c(c2C1)N(C=O)CC3 (centres undefined)
- Ki [1]: 550 nM
- Ki (D(2) dopamine receptor): > 16000 nM
- ED50 (Rattus norvegicus [32]): Weak activity
- ED50 (Rattus norvegicus [4]): inactive
- ED50 (Rattus norvegicus [5]): Weak activity
- ED50 (Rattus norvegicus [6]): inactive
- ED50 (Rattus norvegicus [7]): inactive
- ED50 (Rattus norvegicus [8]): inactive

Structure (SMILES): CCCN(CCC)[C@H]1CCc2ccc3[nH]cc(C#N)c3c2C1
- Ki [1]: 2.9 nM
- Ki (D(2) dopamine receptor): 8020 nM
- Activity (Rattus norvegicus [2]): 300 Counts 30min-1
- ED50 (Rattus norvegicus [16]): 0.089 µmol/kg
- ED50 (Rattus norvegicus [33]): inactive
- ED50 (Rattus norvegicus [18]): 0.15 µmol/kg
- ED50 (Rattus norvegicus [19]): 0.12 µmol/kg
- ED50 (Rattus norvegicus [20]): 42 µmol/kg
- pED50 (Rattus norvegicus [21]): 6.81
- pED50 (Rattus norvegicus [22]): 7.93
- pED50 (Rattus norvegicus [24]): 4.29
- pED50 (Rattus norvegicus [25]): 4.37
- pED50 (Rattus norvegicus [26]): 7.05
- ED50 (Rattus norvegicus [27]): 52 µmol/kg

Structure (SMILES): CCCN(CCC)C1CCc2ccc3c(CC(F)(F)F)c[nH]c3c2C1 (centres undefined)
- Ki (D(2) dopamine receptor): 2330 nM
- Activity (Rattus norvegicus [2]): 74 Counts 30min-1
- ED50 (Rattus norvegicus [3]): inactive
- ED50 (Rattus norvegicus [4]): inactive
- ED50 (Rattus norvegicus [6]): inactive
- ED50 (Rattus norvegicus [7]): inactive
- ED50 (Rattus norvegicus [34]): inactive
- ED50 (Rattus norvegicus [8]): inactive

Structure (SMILES): CCCN(CCC)C1CCc2ccc3c(c2C1)NCC3 (centres undefined)
- Ki [1]: 410 nM
- Ki (D(2) dopamine receptor): 650 nM
- ED50 (Rattus norvegicus [32]): Weak activity
- ED50 (Rattus norvegicus [4]): inactive
- ED50 (Rattus norvegicus [5]): Weak activity
- ED50 (Rattus norvegicus [6]): inactive
- ED50 (Rattus norvegicus [7]): inactive
- ED50 (Rattus norvegicus [8]): inactive
